Blank lines part the entries; values can stand above or below the compound they belong to. Active and inactive are the calls of the source. No cut-off for these calls is given here.
Assays:
[1] = Cytotoxicity against human SKBR3 cells by MTS assay; settings: SK-BR-3
A549 [2] = assay: Effect on B-Raf level in human A549 cells at five times IC50 value after 12 to 24 hrs by Western blot analysis; assay type: ADME, cell-based
Summary of the method: (§1)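 MPER lysates with protease/phosphatase inhibitors. 15 µg protein per lane on reducing 10% SDS gels, transferred to PVDF, immunoblotted, HRP chemiluminescent detection.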

[3] = target: T1, Heat shock protein HSP90 (Homo sapiens) (UniProt P07900+P08238); assay: Inhibition of Hsp90 in human A549 cells assessed as effect on EGFR protein degradation at 0.5 to 5 times IC50 value after 12 hrs by western blot analysis; assay type: cell-based
Summary of the method: (§2)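 MPER lysates. 15 µg protein per lane, reducing 10% SDS-PAGE, PVDF transfer, immunoblot for EGFR, Her2, C-Raf and Hsp90, chemiluminescent detection.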

A549 [4] = assay: Effect of total Akt levels in human A549 cells at five times IC50 value after 2 to 12 hrs by Western blot analysis; assay type: ADME, cell-based
Summary of the method: (§3)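 Lysed in MPER with protease/phosphatase inhibitors, clarified at 14,000g. 15 µg protein per lane run on reducing 10% gels, transferred to PVDF, immunoblotted, detected by HRP chemiluminescence.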

A549 [5] = assay: Cytotoxicity against human A549 cells assessed as cell growth inhibition after 72 hrs by MTS assay; assay type: functional, cell-based; settings: A549, 72 h
Summary of the method: (§4)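 Cells grown to confluence, seeded at 2000 cells/well and left overnight to attach. Compound added across a concentration range in DMSO (1% final), then 72 h at 37 °C, 5% CO2. Growth read by MTS/PMS relative to 1% DMSO wells (100% growth). IC50 taken from two separate experiments, each in triplicate.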

[6] = target: T2, B-raf/RAF proto-oncogene serine/threonine-protein kinase (Homo sapiens) (UniProt P04049+P15056); assay: Inhibition of B-Raf/C-Raf in human A549 cells assessed as decrease in phosphorylated MEK levels at five times IC50 value by Western blot analysis; assay type: cell-based; settings: TDE = time-dependent effect
T2 sequence (P04049 whole entry, looked up): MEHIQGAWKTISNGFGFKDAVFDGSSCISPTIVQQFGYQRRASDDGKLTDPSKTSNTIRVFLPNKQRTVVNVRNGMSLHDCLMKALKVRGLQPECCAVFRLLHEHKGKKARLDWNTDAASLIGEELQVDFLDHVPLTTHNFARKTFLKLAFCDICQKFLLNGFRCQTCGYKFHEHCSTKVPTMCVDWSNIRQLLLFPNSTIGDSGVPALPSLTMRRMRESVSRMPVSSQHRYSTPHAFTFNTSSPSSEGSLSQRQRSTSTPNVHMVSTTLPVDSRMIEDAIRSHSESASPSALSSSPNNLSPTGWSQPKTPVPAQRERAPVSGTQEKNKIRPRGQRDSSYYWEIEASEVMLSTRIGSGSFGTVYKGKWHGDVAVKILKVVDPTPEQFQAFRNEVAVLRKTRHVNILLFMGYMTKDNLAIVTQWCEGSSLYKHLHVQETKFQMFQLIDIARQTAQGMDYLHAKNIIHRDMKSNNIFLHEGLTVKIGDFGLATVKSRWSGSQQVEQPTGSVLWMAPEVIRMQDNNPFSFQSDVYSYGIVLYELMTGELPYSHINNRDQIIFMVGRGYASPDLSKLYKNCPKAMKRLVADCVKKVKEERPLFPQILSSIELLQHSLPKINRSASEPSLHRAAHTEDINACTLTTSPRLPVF
T2 sequence (P15056 whole entry, looked up): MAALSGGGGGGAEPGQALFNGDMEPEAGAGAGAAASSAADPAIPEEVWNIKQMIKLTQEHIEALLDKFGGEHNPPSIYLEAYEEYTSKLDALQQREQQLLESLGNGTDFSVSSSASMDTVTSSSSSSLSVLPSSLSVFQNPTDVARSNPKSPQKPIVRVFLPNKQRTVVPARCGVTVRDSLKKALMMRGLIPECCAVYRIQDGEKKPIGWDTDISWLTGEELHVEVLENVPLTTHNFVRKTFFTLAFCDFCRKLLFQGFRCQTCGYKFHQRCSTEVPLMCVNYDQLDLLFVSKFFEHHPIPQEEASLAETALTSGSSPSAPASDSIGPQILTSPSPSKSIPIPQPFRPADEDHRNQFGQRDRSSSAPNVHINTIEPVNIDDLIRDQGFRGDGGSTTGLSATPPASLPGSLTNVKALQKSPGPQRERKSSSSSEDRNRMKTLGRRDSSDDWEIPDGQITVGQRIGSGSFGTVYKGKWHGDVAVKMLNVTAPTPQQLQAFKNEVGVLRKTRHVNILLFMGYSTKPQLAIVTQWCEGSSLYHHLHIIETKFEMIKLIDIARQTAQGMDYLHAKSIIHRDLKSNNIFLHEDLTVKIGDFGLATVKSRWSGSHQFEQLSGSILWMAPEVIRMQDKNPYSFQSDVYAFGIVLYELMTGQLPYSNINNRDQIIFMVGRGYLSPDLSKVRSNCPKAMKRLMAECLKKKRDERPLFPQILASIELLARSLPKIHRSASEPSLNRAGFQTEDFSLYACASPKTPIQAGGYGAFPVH

[7] = target: T2, B-raf/RAF proto-oncogene serine/threonine-protein kinase (Homo sapiens); assay: Inhibition of B-Raf/C-Raf in human A549 cells assessed as decrease in phosphorylated MEK levels after 12 hrs by Western blot analysis; assay type: cell-based
[8] = target: T2, B-raf/RAF proto-oncogene serine/threonine-protein kinase (Homo sapiens); assay: Inhibition of B-Raf/C-Raf in human A549 cells assessed as decrease in phosphorylated ERK levels after 12 hrs by Western blot analysis; assay type: cell-based
A549 [9] = assay: Effect on total Erk level in human A549 cells at five times IC50 value after 2 to 12 hrs by western blot analysis; assay type: ADME, cell-based; summary of the method: as §3
[10] = target: T1, Heat shock protein HSP90 (Homo sapiens); assay: Inhibition of Hsp90 in human A549 cells assessed as effect on EGFR levels at five times IC50 value after 2 to 12 hrs by Western blot analysis; assay type: cell-based; summary of the method: as §3
[11] = target: T1, Heat shock protein HSP90 (Homo sapiens); assay: Inhibition of Hsp90 in human PC3MM2 cells upto 100 uM by luciferase refolding assay; assay type: cell-based
Summary of the method: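 Luciferase-expressing PC3-MM2 cells heat-denatured at 50 °C for 8–12 min until luminescence fell to 1% of initial. 60,000 cells/100 µL added to compound (0–100 µM, 1% DMSO final) and left 1 h to recover. Luciferin/ATP/CoA reagent then added and luminescence read at once. Refolding expressed relative to 1% DMSO wells; triplicate points fitted to dose-response curves.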

[12] = target: T1, Heat shock protein HSP90 (Homo sapiens); assay: Inhibition of Hsp90 in human MCF7 cells assessed as effect on EGFR protein degradation at 0.5 to 5 times IC50 value after 12 hrs by western blot analysis; assay type: cell-based; summary of the method: as §2
[13] = target: T1, Heat shock protein HSP90 (Homo sapiens); assay: Inhibition of Hsp90 in human MCF7 cells assessed as effect on c-Raf protein degradation at 0.5 to 5 times IC50 value after 12 hrs by western blot analysis; assay type: cell-based; summary of the method: as §2
[14] = target: T2, B-raf/RAF proto-oncogene serine/threonine-protein kinase (Homo sapiens); assay: Inhibition of B-Raf/C-Raf heterodimerization in human A549 cells at five times IC50 value after 24 hrs by SDS-PAGE/Western blot analysis; assay type: cell-based
Summary of the method: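 Lysed in 0.1% NP40, 50 mM Tris pH 7.5, 150 mM NaCl with inhibitors. 500 µg protein incubated with B-Raf antibody overnight at 4 °C, captured on Protein G beads for 3 h at 4 °C, washed, eluted, then SDS-PAGE and immunoblot for c-Raf.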

[15] = target: T1, Heat shock protein HSP90 (Homo sapiens); assay: Inhibition of Hsp90 in human A549 cells assessed as effect on c-Raf protein degradation at 0.5 to 5 times IC50 value after 12 hrs by western blot analysis; assay type: cell-based; summary of the method: as §2
A549 [16] = assay: Inhibition of PI3K activity in human A549 cells assessed as effect on phosphorylated Akt level at five times IC50 value after 2 to 12 hrs by Western blot analysis; assay type: cell-based; summary of the method: as §3
MCF7 [17] = assay: Cytotoxicity against human MCF7 cells assessed as cell growth inhibition after 72 hrs by MTS assay; assay type: functional, cell-based; settings: MCF7, 72 h; summary of the method: as §4
[18] = target: T2, B-raf/RAF proto-oncogene serine/threonine-protein kinase (Homo sapiens); assay: Inhibition of B-Raf/C-Raf in human A549 cells assessed as decrease in phosphorylated ERK levels at five times IC50 value by Western blot analysis; assay type: cell-based; settings: TDE = time-dependent effect
[19] = target: T1, Heat shock protein HSP90 (Homo sapiens); assay: Inhibition of Hsp90 in human MCF7 cells assessed as effect on Her2 protein degradation at 0.5 to 5 times IC50 value after 12 hrs by western blot analysis; assay type: cell-based; summary of the method: as §2
MRC5 = assay: Cytotoxicity against human MRC5 cells assessed as cell growth inhibition after 72 hrs by MTS assay; assay type: cell-based; settings: MRC5, 72 h; summary of the method: as §4
[20] = target: T1, Heat shock protein HSP90 (Homo sapiens); assay: Inhibition of Hsp90 in human A549 cells assessed as decrease in C-Raf levels at five times IC50 value after 2 to 12 hrs by Western blot analysis; assay type: cell-based; summary of the method: as §3
[21] = target: T1, Heat shock protein HSP90 (Homo sapiens); assay: Inhibition of Hsp90 in human A549 cells assessed as effect on Her2 protein degradation at 0.5 to 5 times IC50 value after 12 hrs by western blot analysis; assay type: cell-based; summary of the method: as §2
A549 [22] = assay: Effect on total Mek level in human A549 cells at five times IC50 value after 2 to 12 hrs by western blot analysis; assay type: ADME, cell-based; summary of the method: as §3
[23] = target: T1, Heat shock protein HSP90 (Homo sapiens); assay: Inhibition of Hsp90 in human A549 cells assessed as decrease in Her2 levels at five times IC50 value after 24 hrs by Western blot analysis; assay type: cell-based; summary of the method: as §1
[24] = target: T1, Heat shock protein HSP90 (Homo sapiens); assay: Inhibition of Hsp90 in human A549 cells assessed as decrease in c-Raf levels at five times IC50 value after 24 hrs by Western blot analysis; assay type: cell-based; summary of the method: as §1
[25] = target: T1, Heat shock protein HSP90 (Homo sapiens); assay: Inhibition of Hsp90 in human A549 cells assessed as decrease in EGFR levels at five times IC50 value after 24 hrs by Western blot analysis; assay type: cell-based; summary of the method: as §1
[26] = target: T1, Heat shock protein HSP90 (Homo sapiens); assay: Inhibition of Hsp90 in human MCF7 cells assessed as decrease in C-Raf levels at five times IC50 value after 12 hrs by Western blot analysis; assay type: cell-based; summary of the method: as §2
[27] = target: T1, Heat shock protein HSP90 (Homo sapiens); assay: Inhibition of Hsp90 in human A549 cells assessed as decrease in EGFR levels at five times IC50 value after 12 hrs by Western blot analysis; assay type: cell-based
[28] = target: T1, Heat shock protein HSP90 (Homo sapiens); assay: Inhibition of Hsp90 in human MCF7 cells assessed as decrease in Her2 levels at five times IC50 value after 12 hrs by Western blot analysis; assay type: cell-based; summary of the method: as §2
[29] = target: T1, Heat shock protein HSP90 (Homo sapiens); assay: Inhibition of Hsp90 in human A549 cells assessed as decrease in Her2 levels at five times IC50 value after 12 hrs by Western blot analysis; assay type: cell-based
[30] = target: T1, Heat shock protein HSP90 (Homo sapiens); assay: Inhibition of Hsp90 in human MCF7 cells assessed as decrease in EGFR levels at five times IC50 value after 12 hrs by Western blot analysis; assay type: cell-based; summary of the method: as §2
[31] = target: T1, Heat shock protein HSP90 (Homo sapiens); assay: Inhibition of Hsp90 in human A549 cells assessed as decrease in C-Raf levels at five times IC50 value after 12 hrs by Western blot analysis; assay type: cell-based
MCF7 [32] = assay: Effect on Hsp90 expression in human MCF7 cells at 0.5 to 5 times IC50 value after 12 hrs by western blot analysis; assay type: ADME, cell-based; settings: mcf7, 12 h; summary of the method: as §2
[33] = target: T2, B-raf/RAF proto-oncogene serine/threonine-protein kinase (Homo sapiens); assay: Inhibition of B-Raf/C-Raf in human A549 cells assessed as effect on phosphorylated ERK levels at five times IC50 value after 24 hrs by Western blot analysis; assay type: cell-based; summary of the method: as §1
[34] = target: T2, B-raf/RAF proto-oncogene serine/threonine-protein kinase (Homo sapiens); assay: Inhibition of B-Raf/C-Raf in human A549 cells assessed as effect on phosphorylated MEK levels at five times IC50 value after 24 hrs by Western blot analysis; assay type: cell-based; summary of the method: as §1
[35] = target: T2, B-raf/RAF proto-oncogene serine/threonine-protein kinase (Homo sapiens); assay: Inhibition of B-Raf/C-Raf in human A549 cells assessed as decrease in phosphorylated ERK levels at five times IC50 value after 12 hrs by Western blot analysis; assay type: cell-based
[36] = target: T2, B-raf/RAF proto-oncogene serine/threonine-protein kinase (Homo sapiens); assay: Inhibition of B-Raf/C-Raf in human A549 cells assessed as decrease in phosphorylated MEK levels at five times IC50 value after 12 hrs by Western blot analysis; assay type: cell-based

SMILES: CO[C@@H]1[C@@H](OC(N)=O)[C@@H](O)[C@H](Oc2ccc3c(O)c(NC(=O)c4ccc(O)c(CC=C(C)C)c4)c(=O)oc3c2C)OC1(C)C [NOVOBIOCIN]
IC50 [1]: 700 µM

SMILES: CCCS(=O)(=O)Nc1ccc(F)c(C(=O)c2c[nH]c3ncc(-c4ccc(Cl)cc4)cc23)c1F [VEMURAFENIB]
Activity (A549 [2]): Non-toxic

SMILES: Cc1c(OC2CCN(C)CC2)ccc2cc(NC(=O)Nc3ccccc3)c(=O)oc12
IC50 (A549 [5]): 0.24 µM
inhibition [26]: Active
inhibition [27]: Active
inhibition [28]: Active
inhibition [29]: Active
IC50 (MCF7 [17]): 0.77 µM
inhibition [30]: Active
IC50 (MRC5): 3.6 µM
inhibition [31]: Active
Activity (MCF7 [32]): Non-toxic

SMILES: N#Cc1c(Oc2ccc(F)c(NC(=O)Cc3cccc(C(F)(F)F)c3)c2)ccc2nc(NC(=O)C3CC3)sc12
Activity (A549 [2]): Non-toxic
IC50 (A549 [5]): 1.7 µM

More lines, main results first:

inhibition [3]: inactive
inhibition [6]: tde
inhibition [7]: Dose-dependent effect
inhibition [8]: Dose-dependent effect
inhibition [10]: inactive
inhibition [11]: inactive
inhibition [12]: inactive
inhibition [13]: inactive
inhibition [14]: Active
inhibition [15]: inactive
inhibition [18]: tde
inhibition [19]: inactive
inhibition [20]: inactive
inhibition [21]: inactive
SMILES: COc1cccc(-c2cc(NC(=O)Nc3cc4ccc(OC5CCN(C)CC5)c(C)c4oc3=O)ccc2OC)c1
Activity (A549 [4]): Non-toxic
IC50 (A549 [5]): 0.15 µM
Activity (A549 [9]): Non-toxic
Activity (A549 [16]): inactive
IC50 (MCF7 [17]): 0.17 µM
IC50 (MRC5): 4.3 µM
Activity (A549 [22]): Non-toxic

inhibition [23]: Active
inhibition [24]: Active
inhibition [25]: Active
SMILES: Cc1c(OC2CCN(C)CC2)ccc2cc(NC(=O)Nc3cccc(-c4ccccc4)c3)c(=O)oc12
IC50 (A549 [5]): 0.06 µM

inhibition [33]: inactive
inhibition [34]: inactive
inhibition [35]: Active
inhibition [36]: Active
SMILES: COc1cccc(-c2cccc(NC(=O)Nc3cc4ccc(OC5CCN(C)CC5)c(C)c4oc3=O)c2)c1
IC50 (A549 [5]): 0.28 µM

inhibition [33]: inactive
inhibition [34]: inactive
inhibition [35]: Active
inhibition [36]: Active
SMILES: COc1ccc(NC(=O)Nc2cc3ccc(OC4CCN(C)CC4)c(C)c3oc2=O)cc1-c1ccccc1
IC50 (A549 [5]): 0.41 µM

Reference: ChEMBL document CHEMBL3769404, “Novobiocin Analogues That Inhibit the MAPK Pathway” (J Med Chem, 2016)
